According to ChEMBL document CHEMBL1649179, “Pharmacokinetics of LB80331 and LB80317 following oral administration of LB80380, a new antiviral agent for chronic hepatitis B (CHB), in healthy adult subjects, CHB patients, and mice” (Antimicrob Agents Chemother, 2009):

What was measured:
[1] = tested on: Homo sapiens; experiment: Tmax in chronic hepatitis B virus infected patient assessed as (1-((2-amino-9H-purin-9-yl)methyl)cyclopropoxy)me at 120 mg, po qd for 4 weeks by LC-MS analysis; format: ADME, organism-based; details: in vivo, 672 h
Outline: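 Daily oral LB80380 was given to CHB patients over 4 weeks. Blood was drawn on day 1 and at steady state (weeks 2–4), predose and 0.5–24 h postdose. Plasma LB80331 (LLOQ 5 ng/ml) and LB80317 (LLOQ 10 ng/ml) were measured by LC-MS/MS after protein-precipitation extraction. Tmax was taken by noncompartmental analysis.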

[2] = tested on: Homo sapiens; experiment: Oral clearance in chronic hepatitis B virus infected patient assessed as (1-((2-amino-9H-purin-9-yl)methyl)cyclopropoxy)me at 120 mg, po qd for 4 weeks by LC-MS analysis; format: ADME, organism-based; details: in vivo, 672 h
Outline: (§1)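 Oral LB80380 was given once daily for 4 weeks to CHB patients. Plasma LB80331 was quantified by validated LC-MS/MS after protein precipitation, with stable-isotope internal standard, at baseline and steady state (weeks 2–4), 0–24 h postdose. Noncompartmental CL/F was calculated as dose (adjusted for LB80380/LB80331 molecular weights) divided by AUC (AUC0-∞ single dose; AUC0-24 steady state).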

[3] = tested on: Homo sapiens; experiment: Oral clearance in chronic hepatitis B virus infected patient assessed as (1-((2-amino-9H-purin-9-yl)methyl)cyclopropoxy)me at 240 mg, po qd for 4 weeks by LC-MS analysis; format: ADME, organism-based; details: in vivo, 672 h; outline: as §1
[4] = tested on: Liver; experiment: Half life in CD-1 mouse liver assessed as (1-((2-amino-9H-purin-9-yl)methyl)cyclopropoxy)me at 30 mg/kg, po administered as single dose by LC-MS analysis; format: ADME, organism-based; design: dose 30 mg/kg, route oral; details: in vivo
Outline: (§2)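 Male CD-1 mice given a single oral dose in 100% PEG 400. Samples extracted with perchloric acid and neutralized with ammonium bicarbonate. One aliquot assayed for the free analyte; the other treated with calf intestinal phosphatase to give the total including di-/triphosphates. Analysis by LC-MS/MS.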

[5] = tested on: Liver; experiment: Tmax in CD-1 mouse liver assessed as di- and triphosphates of (1-((2-amino-9H-purin-9-yl)methyl)cyclopropoxy)me at 30 mg/kg, po administered as single dose by LC-MS analysis; format: ADME, organism-based; design: dose 30 mg/kg, route oral; details: in vivo
Outline: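 Male CD-1 mice received 30 mg/kg orally in 100% PEG 400. Plasma and snap-frozen liver were taken from 3 mice per time point at 1, 2, 4, 6, 10, 24 and 36 h. Samples were extracted with perchloric acid and neutralized with ammonium bicarbonate. Free LB80331/LB80317 was measured directly by LC-MS/MS; total, including di- and triphosphates, was measured after calf intestinal phosphatase treatment.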

[6] = tested on: Liver; experiment: Cmax in CD-1 mouse liver assessed as di- and triphosphates of (1-((2-amino-9H-purin-9-yl)methyl)cyclopropoxy)me at 30 mg/kg, po administered as single dose by LC-MS analysis; format: ADME, organism-based; design: dose 30 mg/kg, route oral; details: in vivo; outline: as §2
[7] = tested on: Liver; experiment: Half life in CD-1 mouse liver assessed as di- and triphosphates of (1-((2-amino-9H-purin-9-yl)methyl)cyclopropoxy)me at 30 mg/kg, po administered as single dose by LC-MS analysis; format: ADME, organism-based; design: dose 30 mg/kg, route oral; details: in vivo; outline: as §2
[8] = tested on: Homo sapiens; experiment: Tmax in fasted healthy human assessed as (1-((2-amino-9H-purin-9-yl)methyl)cyclopropoxy)me assessed as (1-((2-amino-9H-purin-9-yl)methyl)cyclopropoxy)me at 60 mg, po administered as single dose by LC-MS analysis; format: ADME, organism-based; details: in vivo
Outline: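 Healthy subjects received a single oral 60-mg dose after a high-fat breakfast or after an overnight fast. Plasma LB80331 was assayed by validated LC-MS/MS (LLOQ 5 ng/ml; intra- and interassay precision and accuracy <10%). Tmax was obtained by noncompartmental analysis.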

[9] = tested on: Homo sapiens; experiment: AUC (0 to infinity) in chronic hepatitis B virus infected patient assessed as (1-((2-amino-9H-purin-9-yl)methyl)cyclopropoxy)me at 30 mg, po administered as single dose by LC-MS analysis; format: ADME, organism-based, Plasma; design: dose 30 mg, time infinity, route oral; details: in vivo
Outline: (§3)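 CHB patients (HBsAg/HBeAg positive), six per dose cohort, given a first oral dose on day 1. Plasma sampled at baseline. Analysis by validated LC-MS/MS after protein precipitation with a stable-isotope internal standard; LLOQ 5 ng/ml for LB80331. Noncompartmental analysis gives Cmax and AUC0-∞.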

[10] = tested on: Homo sapiens; experiment: Cmax in chronic hepatitis B virus infected patient assessed as (1-((2-amino-9H-purin-9-yl)methyl)cyclopropoxy)me at 30 mg, po administered as single dose by LC-MS analysis; format: ADME, organism-based; design: dose 30 mg, route oral; details: in vivo; outline: as §3
[11] = tested on: Homo sapiens; experiment: AUC (0 to infinity) in chronic hepatitis B virus infected patient assessed as (1-((2-amino-9H-purin-9-yl)methyl)cyclopropoxy)me at 60 mg, po administered as single dose by LC-MS analysis; format: ADME, organism-based, Plasma; design: dose 60 mg, time infinity, route oral; details: in vivo; outline: as §3
[12] = tested on: Homo sapiens; experiment: Cmax in chronic hepatitis B virus infected patient assessed as (1-((2-amino-9H-purin-9-yl)methyl)cyclopropoxy)me at 240 mg, po administered as single dose by LC-MS analysis; format: ADME, organism-based; design: dose 240 mg, route oral; details: in vivo; outline: as §3
[13] = tested on: Homo sapiens; experiment: Half life in chronic hepatitis B virus infected patient assessed as (1-((2-amino-9H-purin-9-yl)methyl)cyclopropoxy)me at 30 mg, po qd for 4 weeks by LC-MS analysis; format: ADME, organism-based; details: in vivo, 672 h
Outline: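 CHB patients given LB80380 orally once daily for 4 weeks. Plasma was sampled on day 1 and at steady state (weeks 2–4), predose and 0.5, 1, 2, 3, 4, 6, 8 and 24 h postdose. LB80331 was measured by validated LC-MS/MS (LLOQ 5 ng/ml). Terminal-phase apparent t1/2 came from noncompartmental analysis and was flagged if extrapolated AUC exceeded 20% of AUC0-24.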

[14] = tested on: Homo sapiens; experiment: Ratio of AUC (0 to infinity) in high fat diet fed healthy human to AUC (0 to infinity) in fasted healthy human assessed as (1-((2-amino-9H-purin-9-yl)methyl)cyclopropoxy)me at 60 mg, po administered as single dose by LC-MS analysis; details: in vivo

**Q.** What does the source list for Nc1ncc2ncn(CC3(OCP(=O)(O)O)CC3)c2n1 [BESIFOVIR]?
**A.** Tmax [1]: 1 h; CL/F [2]: 304 mL/min; CL/F [3]: 416 mL/min; t1/2 [4]: 2.8 h; Tmax [5]: 1 h; Cmax [6]: 17 µM; t1/2 [7]: 3.2 h; Tmax [8]: 1.5 h; AUC [9]: 1069 ng·h/mL; Cmax [10]: 200 ng/mL; AUC [11]: 2344 ng·h/mL; Cmax [12]: 1076 ng/mL; t1/2 [13]: 2.5 h; Ratio AUC [14]: 1.1
